Assay outcomes as filed in PubChem BioAssay.
RanGTP-Impb inh: disruptors of Ran-importin-beta complex formation – biochemical, FRET, CFP-Ran, YFP-importin-beta, homogeneous, primary screen; 300,000 tested, 1.1% active; inhibition, % (test concentration not listed); cell-free CFP-Ran/YFP-importin-beta FRET ratio;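 active = more than half of the replicate wells show a fall in the fluorescence ratio signal beyond about 16%, limit read from the data, passing the limit was not always enough; inconclusive = exactly half of the replicate wells pass the set limit; inactive = fewer than half of replicates pass the limit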;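 also: 0% = DMSO wells and 100% = Ran loaded with GDP instead of GTP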
Runt-SMMHC FRET: inhibitors of human RUNX1 Runt domain binding to CBFb-SMMHC. inhibition, % at 20 µM. Cerulean-Runt/Venus-CBFb-SMMHC FRET ratio 530/480, 1 h. Q01196+Q13951. 220,000 tested, 0.74% active;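 active = mean inhibition across duplicate retests at 20 µM reaching about 50%, limit read from the data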;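 also: 0% = DMSO wells and 100% = wells with excess untagged CBFb-SMMHC; inhibitors lower the FRET ratio by blocking Runt binding to CBFb-SMMHC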
RBBP9 inhibitor: blocks human serine hydrolase RBBP9; inhibition, % at 7.94 µM; recombinant RBBP9, FP-Rh probe fluorescence polarization; 220,000 tested, 0.2% active;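 active = inhibition above the campaign mean of all tested compounds plus 3 SD, cut at about 14% in these data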;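 also: plate controls were DMSO wells with RBBP9 for no effect and wells lacking RBBP9 protein for full effect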
Target sequence (O75884 whole entry, looked up): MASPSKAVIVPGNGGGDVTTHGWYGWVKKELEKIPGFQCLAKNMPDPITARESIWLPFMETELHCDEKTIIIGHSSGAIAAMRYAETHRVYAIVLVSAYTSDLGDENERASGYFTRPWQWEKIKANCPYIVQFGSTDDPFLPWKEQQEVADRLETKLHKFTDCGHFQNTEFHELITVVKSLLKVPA
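Test system: recombinant human RBBP9; Timing: 30 min then 45 min, 25 °C; Detection: fluorescence polarization; Control set: RBBP9 with DMSO as uninhibited control, no-protein wells as full inhibition; Compound dosing: one concentration, 7.94 µM nominal, 0.794% DMSO; Probe or stimulus: FP-Rh activity-based probe, 375 nM before mixing.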
M18AAP inhibitor: blocks P. falciparum M18 aspartyl aminopeptidase; inhibition, % at 7.35 µM; 290,000 tested, 1.2% active; recombinant PfM18AAP, H-Glu-NHMec fluorogenic cleavage;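 active = inhibition above the campaign mean inhibition over all tested compounds plus 3 SD, cut at about 28% in these data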;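 also: 0% = plate median of test compound wells and 100% = 2 mM ZnCl2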
Hck-Nef inh: human Hck-Nef kinase inhibition. AID 463187. Recombinant Hck-YEEI plus Nef, Z-Lyte FRET kinase assay. 220,000 tested, 0.68% active. inhibition, % at 20 µM;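 active = Hck-Nef kinase inhibition above about 50%, limit read from the data; inactive = inhibition below that limit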;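 also: 0% = DMSO with Hck plus Nef and 100% = Hck alone without Nef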
Target sequence (P08631 whole entry, looked up): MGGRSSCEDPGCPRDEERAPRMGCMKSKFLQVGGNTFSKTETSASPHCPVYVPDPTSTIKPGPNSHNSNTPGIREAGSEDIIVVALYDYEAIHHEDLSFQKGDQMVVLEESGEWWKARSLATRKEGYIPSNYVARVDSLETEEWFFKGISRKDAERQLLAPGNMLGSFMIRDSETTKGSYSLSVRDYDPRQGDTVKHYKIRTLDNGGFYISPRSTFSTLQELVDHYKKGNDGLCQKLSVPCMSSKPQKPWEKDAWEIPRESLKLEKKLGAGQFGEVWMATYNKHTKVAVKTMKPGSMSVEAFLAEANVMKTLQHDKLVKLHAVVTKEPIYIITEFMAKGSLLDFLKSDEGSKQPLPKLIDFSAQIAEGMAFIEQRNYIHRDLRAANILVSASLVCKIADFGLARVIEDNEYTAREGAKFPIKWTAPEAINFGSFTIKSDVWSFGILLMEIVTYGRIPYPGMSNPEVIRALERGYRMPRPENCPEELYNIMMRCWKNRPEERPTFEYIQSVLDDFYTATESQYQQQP
Runt-CBFb FRET: blocks binding of human RUNX1 Runt domain to CBFb. Q01196+Q13951. Cerulean-Runt/Venus-CBFb FRET ratio 530/480, 1 h. inhibition, % at 20 µM. 220,000 tested, 0.46% active;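 active = inhibition over about 50% at 20 µM in the single-dose screen, limit read from the data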;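 also: 0% = DMSO wells and 100% = excess unlabeled CBFb competitor control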
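Reagent – Venus-CBFb binding partner, 100 nM · Assay system – Cerulean-tagged RUNX1 Runt domain (FRET donor) fusion protein · Input – 100 nM per protein · Incubation – two 1 h room-temperature incubations shielded from light · Measured by – FRET fluorescence · Medium – Tris buffer pH 7.5 with salts and BSA · Benchmarks – unlabeled CBFb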
* marks the source's active call; other numbers are inactive results; ? = inconclusive; . = not tested or not shown. Shown are actives, neighbours in structure and some others; about 2.9% of the full set was active somewhere.

SMILES	RanGTP-Impb inh	Runt-SMMHC FRET	RBBP9 inhibitor	M18AAP inhibitor	Hck-Nef inh	Runt-CBFb FRET
Cc1cc(C)c2c(n1)nn1c(NCCN3CCOCC3)cc(C)nc21	35.5*	38.5	-1.0	6.1	32.5	7.1
Cc1ccc(S(=O)(=O)/N=C2/NC(=O)/C(=C/c3cc([N+](=O)[O-])ccc3O)S2)cc1	-67.8	.	.	30.5*	.	.
OC[C@H]1O[C@@H](Oc2cc(O)cc(/C=C/c3ccc(O)cc3)c2)[C@H](O)[C@@H](O)[C@@H]1O	3.6	3.2	3.0	39.6*	.	4.9
COc1cc(C2C(C#N)=C(N)OC3=C2C(=O)CC(C)(C)C3)cc2c1OCO2 (stereo unspecified)	-1.3	.	.	.	.	.
CCOC(=O)C(=O)Cc1nc2ccccc2s1	51.8*	-0.7	-7.2	7.4	4.6	0.8
Cc1ccc(Nc2nc(=O)[nH]nc2C)cc1	-0.5	-2.0	-1.9	-3.6	-0.3	-0.2
COc1ccc(-c2cc(C)no2)cc1S(=O)(=O)N(C)c1ccc(C)cc1	2.5	.	.	2.4	.	.
N=c1c(C(=O)NC2CCCCC2)cc2c(=O)n3ccccc3nc2n1Cc1ccccc1	180.1*	.	.	0.3	.	.
CCOC(=O)CSc1nnnn1-c1cc(OC)c(Cl)cc1OC	-4.5	-11.3	-3.1	2.1	-0.4	-3.5
COC(=O)C1=CN(Cc2ccc(OC)cc2)C=C(C(=O)OC)C1c1cc(OC)c(OC)c(OC)c1	12.6	.	.	-2.0	.	.
CCCCCCNC(=O)N[C@@H](C(=O)NCCC[C@H]1CN2C(=NC[C@@H]2Cc2ccccc2)N1CCc1cccc(OC)c1)C(C)C	1.8	62.7*	.	.	10.3	36.7
CCN(CC)c1ccc(/C=N/NC(=O)c2cccc(S(=O)(=O)Nc3ccccc3OC)c2)c(O)c1	7.6	81.1*	-13.7	13.0	-9.6	-31.9
Cc1cccc(N(CC(=O)NCc2ccco2)C(=O)CCC(=O)Nc2ccccn2)c1C	2.8	.	.	7.7	.	.
CC(=O)c1cccc(NC(=O)NC2CC(=O)N(c3ccc4c(c3)OCCO4)C2)c1 (stereo unspecified)	-0.6	.	.	.	.	.
CN(C)S(=O)(=O)N1CCC(Oc2cccc(C(=O)N3CCCCCCC3)c2)CC1	5.4	.	.	15.8	.	.
COc1cc(C(=O)N/C(=C\c2cn(C)c3ccccc23)C(=O)NCCN2CCOCC2)cc(OC)c1OC	1.9	.	.	-8.1	.	.
Cc1ccc(S(=O)(=O)NNC(=O)CCCCC(=O)NNS(=O)(=O)c2ccc(C)cc2)cc1	-0.7	2.7	-2.9	2.8	28.7	-0.4
COc1cc(NC(=O)C(C)Oc2ccccc2)ccc1NC(=O)COc1ccccc1 (stereo unspecified)	?	.	.	4.2	.	.
S=C(Nc1ccc(N2CCOCC2)cc1)Nc1ccc2snnc2c1	?	29.5	3.7	30.1*	34.1	33.7
CCOC(=O)c1cc2c(=O)n3ccccc3nc2n(Cc2ccco2)c1=NC(=O)c1ccccc1OC	62.1*	86.3*	-2.9	-32.8	19.4	89.0*
COc1ccc(-n2c(N)c(C(=O)NCC3CCCO3)c3nc4ccccc4nc32)c(OC)c1 (stereo unspecified)	52.5*	105.9*	-2.8	1.4	75.2*	44.0
Oc1ccc(Nc2nc(-c3cccnc3)cs2)cc1	0.5	.	.	19.5	.	.
O=C(O)COc1ccc2c(c1)O/C(=C\c1ccco1)C2=O	24.8*	.	.	18.3	.	.
COc1cc(NC(=O)CCc2c(C)[nH]c(=O)c(C#N)c2C)cc(OC)c1	-1.5	.	.	5.5	.	.
Cc1cc(NC(=O)Cn2nc(C(F)(F)F)c3c2CCC3)no1	1.4	-2.6	-6.0	-3.3	7.2	-0.9
SMILES	RanGTP-Impb inh	Runt-SMMHC FRET	RBBP9 inhibitor	M18AAP inhibitor	Hck-Nef inh	Runt-CBFb FRET
C/C(=N\Nc1c(Cl)c(Cl)nc(C(=O)O)c1Cl)c1ccc(O)cc1	3.5	.	.	31.4*	.	.
Cc1cc(C)c(S(=O)(=O)c2cccc(C(F)(F)F)c2)c(=O)[nH]1	0.6	.	.	-6.5	.	.
O=C(Nc1cnc2ccccc2c1)c1ccncc1	3.0	-1.9	-7.7	4.3	5.7	3.1
O=C1CCN2C=Nc3cccc4ccc1c2c34	69.3*	79.3	-4.8	17.3	-5.6	-65.5
CCN1CCN(c2nc3ccccc3nc2C(C#N)S(=O)(=O)c2ccc(C)cc2)CC1 (stereo unspecified)	82.4*	16.6	-6.8	0.0	-1.5	1.0
COc1ccc(CCC(=O)Nc2sccc2C#N)cc1	1.4	-4.3	-10.6	0.8	59.3*	1.0
C=CCc1cc(/C=C/c2nc(O)c([N+](=O)[O-])c(=O)[nH]2)cc(OC)c1O	34.5*	80.5*	-3.1	28.0	31.5	37.5
Cc1cccc(/C=N/c2sc3c(c2C(=O)OC(C)(C)C)CCN(C)C3)c1O	?	14.5	-2.9	-1.4	-0.1	31.3
Cc1ccc2c(c1)c(N=Nc1cccc(C(=O)O)c1)c(O)n2C	?	-13.2	-0.2	-4.5	-0.3	-8.9
N#Cc1c(N)n(C2CCCCC2)c2nc3ccccc3nc12	42.8*	58.3*	-7.2	-1.4	11.7	78.3*
Cc1no[n+]([O-])c1COc1cccc(/C=N/Nc2nncn2N)c1	?	2.7	-3.5	28.3*	4.7	-1.3
CCc1nnc(NC(=O)c2ccc(-c3ccc([N+](=O)[O-])cc3Cl)o2)s1	0.7	5.1	1.1	-2.0	29.2	19.4
CC(C)CCOc1ccc(CO[C@@H]2[C@H]3OC(C)(C)O[C@H]3O[C@@H]2C(O)CO)cc1 (stereo partly specified)	-7.2	.	.	-10.6	.	.
Cc1noc(C)c1C(=O)NNc1ccc(C(C)C)cc1	6.5	-1.3	-9.0	13.6	12.6	2.1
CC(C)(C)c1ccc(/C=N/Nc2ccc(C(=O)O)cc2)cc1	-4.0	2.6	-8.1	-6.3	-3.5	1.9
Cn1c(C(=O)NCC2CCCO2)cc2c(=O)n(C)c3ccccc3c21 (stereo unspecified)	-1.7	-2.0	-1.4	4.5	1.4	0.5
COc1ccc(-c2nc3ccc(C(=O)NCC(OC)OC)cc3nc2-c2ccc(OC)cc2)cc1	15.5*	2.8	-1.3	0.1	7.9	4.1
CCOC(=O)N1CCN(c2nc(-c3ccccc3)c3ccccc3n2)CC1	17.8*	.	.	2.4	.	.
Cc1ccc(Nc2cc(C)nc(-c3ccccc3)n2)cc1	-1.5	.	.	0.5	.	.
NC(=O)c1sc2nc(N3CCOCC3)c3c(c2c1N)CCCC3	0.1	39.0	8.1	-34.3	1.9	14.9
COc1ccc(-c2cc(=O)oc3cc(OC(=O)C4CCCCC4)c(Cl)cc23)cc1	20.7*	58.5*	1.0	0.5	40.0	66.6*
CCCN1CCN(C(=O)C2CCN(S(=O)(=O)c3ccc4c(c3)NC(=O)C(C)S4)CC2)CC1 (stereo unspecified)	-2.0	.	.	0.1	.	.
COc1ccccc1CCNC(=O)c1cc(-c2ccccn2)nc2ccc(Br)cc12	0.5	-10.1	-10.7	-5.2	-23.9	0.8
COc1ccc(NC(=O)C2CCCN(S(=O)(=O)c3ccc4c(c3)CCCN4C(C)=O)C2)cc1Cl (stereo unspecified)	-2.9	.	.	-4.8	.	.
Cc1ccc2nc3c(cc2c1)c(C)nn3-c1ccccc1	61.1*	.	.	8.6	.	.
COc1ccc(-c2ccc(-c3noc(-c4cccs4)n3)c(OC)n2)cc1	29.6*	-68.2	-10.4	3.1	12.9	9.8
